In ChEMBL document CHEMBL3593234, “Lanostane Triterpenes from the Tibetan Medicinal Mushroom Ganoderma leucocontextum and Their Inhibitory Effects on HMG-CoA Reductase and α-Glucosidase” (J Nat Prod, 2015):

Key:
[1] = Inhibition of Baker's yeast alpha-glucosidase; set-up: species or system Saccharomyces cerevisiae
Method in brief: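 Baker's yeast α-glucosidase assay read by absorbance at 405 nm. Control wells got phosphate buffer instead of compound, and blanks got buffer instead of enzyme. Percent inhibition was calculated from blank-corrected OD of test versus control wells.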

PC-3 = assay: Cytotoxicity against human PC3 cells by MTT method; type: functional, cell-based
[2] = molecular target: T1, 3-hydroxy-3-methylglutaryl-coenzyme A reductase (Sus scrofa, UniProt Q1W675); assay: Inhibition of pig liver microsomes HMG-CoA reductase incubated for 5 mins in using HMG-CoA and NADPH by colorimetric method
T1 sequence (Q1W675 whole entry): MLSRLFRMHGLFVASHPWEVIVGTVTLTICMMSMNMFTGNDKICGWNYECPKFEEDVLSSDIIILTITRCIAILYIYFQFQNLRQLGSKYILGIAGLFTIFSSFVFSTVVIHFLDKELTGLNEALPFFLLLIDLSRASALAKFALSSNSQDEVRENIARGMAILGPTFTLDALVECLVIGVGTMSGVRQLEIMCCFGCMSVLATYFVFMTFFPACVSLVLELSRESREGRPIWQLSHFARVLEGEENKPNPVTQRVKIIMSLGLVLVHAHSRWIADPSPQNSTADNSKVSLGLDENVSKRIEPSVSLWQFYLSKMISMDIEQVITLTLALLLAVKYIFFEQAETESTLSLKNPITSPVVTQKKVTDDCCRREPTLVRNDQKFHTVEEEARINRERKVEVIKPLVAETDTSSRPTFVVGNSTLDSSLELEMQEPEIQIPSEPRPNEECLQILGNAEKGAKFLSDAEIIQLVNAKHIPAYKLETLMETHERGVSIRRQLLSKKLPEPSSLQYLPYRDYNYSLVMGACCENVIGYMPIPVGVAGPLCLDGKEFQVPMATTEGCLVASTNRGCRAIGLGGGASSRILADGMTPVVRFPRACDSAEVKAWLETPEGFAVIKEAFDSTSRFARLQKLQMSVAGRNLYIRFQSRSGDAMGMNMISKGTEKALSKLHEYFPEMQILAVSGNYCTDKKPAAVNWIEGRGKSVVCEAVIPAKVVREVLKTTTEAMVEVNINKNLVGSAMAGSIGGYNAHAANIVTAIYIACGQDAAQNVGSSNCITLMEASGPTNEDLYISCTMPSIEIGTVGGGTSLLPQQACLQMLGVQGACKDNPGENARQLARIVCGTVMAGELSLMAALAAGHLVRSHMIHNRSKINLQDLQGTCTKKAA
Method in brief: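 Pig liver microsomal HMG-CoA reductase at about 4 U/mL final, with compound at 2.5–80 μM final and 200 μM HMG-CoA. Buffer was 0.1 mol/L potassium phosphate pH 7.0 with EDTA, dithiothreitol and BSA. After 5 min at 37 °C, 100 μM NADPH was added for 15 min at 37 °C. Absorbance was read at 340 nm, with percent inhibition from blank-corrected OD.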

K562 = assay: Cytotoxicity against human K562 cells by MTT method; type: functional, cell-based
[3] = molecular target: Sucrase-isomaltase, intestinal (Rattus norvegicus, UniProt P23739); assay: Inhibition of sucrase in rat intestinal mucosa pre-incubated for 40 mins using sucrose substrate; type: tissue-based
Method in brief: (§1)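 Rat intestinal mucosa powder (1.0 g) was suspended in 3 mL 0.9% saline and sonicated at 4 °C (12 × 30 s), then spun at 10000g, 4 °C, 30 min; the supernatant served as enzyme. Compound in DMSO was mixed with substrate (maltose, sucrose or p-nitrophenyl-α-D-glucopyranoside) in 0.1 M phosphate buffer pH 6.9 and preincubated 40 min. Glucose was read by GOD kit at 550 nm, with blank-corrected percent inhibition.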

[4] = Inhibition of alpha-glucosidase in rat intestinal mucosa pre-incubated for 40 mins using p-nitrophenyl-alpha-D-glucopyranoside substrate; type: tissue-based; method in brief: as §1

Sequence of Sucrase-isomaltase, intestinal (P23739 1-1013 limits assumed): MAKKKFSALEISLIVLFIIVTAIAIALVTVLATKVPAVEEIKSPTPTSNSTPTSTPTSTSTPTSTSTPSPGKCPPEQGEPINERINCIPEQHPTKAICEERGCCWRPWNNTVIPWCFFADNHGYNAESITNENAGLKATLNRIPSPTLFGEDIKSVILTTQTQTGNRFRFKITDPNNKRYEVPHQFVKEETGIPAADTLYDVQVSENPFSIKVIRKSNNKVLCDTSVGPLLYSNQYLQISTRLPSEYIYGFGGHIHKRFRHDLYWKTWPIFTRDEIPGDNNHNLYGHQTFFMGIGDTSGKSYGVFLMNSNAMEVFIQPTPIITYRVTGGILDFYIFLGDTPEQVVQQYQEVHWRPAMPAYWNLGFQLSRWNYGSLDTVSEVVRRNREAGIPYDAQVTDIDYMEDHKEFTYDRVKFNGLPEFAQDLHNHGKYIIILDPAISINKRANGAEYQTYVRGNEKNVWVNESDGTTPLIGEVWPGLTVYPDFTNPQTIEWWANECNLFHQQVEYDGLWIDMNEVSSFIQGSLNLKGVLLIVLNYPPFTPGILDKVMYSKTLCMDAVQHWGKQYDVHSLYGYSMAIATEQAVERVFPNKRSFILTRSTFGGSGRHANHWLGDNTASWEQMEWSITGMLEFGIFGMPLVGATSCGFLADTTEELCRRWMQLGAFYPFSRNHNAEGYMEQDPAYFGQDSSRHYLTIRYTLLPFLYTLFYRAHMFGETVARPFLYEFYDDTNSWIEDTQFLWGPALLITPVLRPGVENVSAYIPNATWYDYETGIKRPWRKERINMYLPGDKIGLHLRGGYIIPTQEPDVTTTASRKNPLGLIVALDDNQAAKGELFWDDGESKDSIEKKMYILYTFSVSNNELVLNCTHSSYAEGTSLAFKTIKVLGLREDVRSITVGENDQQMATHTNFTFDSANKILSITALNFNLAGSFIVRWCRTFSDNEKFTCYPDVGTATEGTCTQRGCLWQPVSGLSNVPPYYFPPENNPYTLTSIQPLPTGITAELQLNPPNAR
Sequence of Sucrase-isomaltase, intestinal (P23739 1014-1841 limits assumed): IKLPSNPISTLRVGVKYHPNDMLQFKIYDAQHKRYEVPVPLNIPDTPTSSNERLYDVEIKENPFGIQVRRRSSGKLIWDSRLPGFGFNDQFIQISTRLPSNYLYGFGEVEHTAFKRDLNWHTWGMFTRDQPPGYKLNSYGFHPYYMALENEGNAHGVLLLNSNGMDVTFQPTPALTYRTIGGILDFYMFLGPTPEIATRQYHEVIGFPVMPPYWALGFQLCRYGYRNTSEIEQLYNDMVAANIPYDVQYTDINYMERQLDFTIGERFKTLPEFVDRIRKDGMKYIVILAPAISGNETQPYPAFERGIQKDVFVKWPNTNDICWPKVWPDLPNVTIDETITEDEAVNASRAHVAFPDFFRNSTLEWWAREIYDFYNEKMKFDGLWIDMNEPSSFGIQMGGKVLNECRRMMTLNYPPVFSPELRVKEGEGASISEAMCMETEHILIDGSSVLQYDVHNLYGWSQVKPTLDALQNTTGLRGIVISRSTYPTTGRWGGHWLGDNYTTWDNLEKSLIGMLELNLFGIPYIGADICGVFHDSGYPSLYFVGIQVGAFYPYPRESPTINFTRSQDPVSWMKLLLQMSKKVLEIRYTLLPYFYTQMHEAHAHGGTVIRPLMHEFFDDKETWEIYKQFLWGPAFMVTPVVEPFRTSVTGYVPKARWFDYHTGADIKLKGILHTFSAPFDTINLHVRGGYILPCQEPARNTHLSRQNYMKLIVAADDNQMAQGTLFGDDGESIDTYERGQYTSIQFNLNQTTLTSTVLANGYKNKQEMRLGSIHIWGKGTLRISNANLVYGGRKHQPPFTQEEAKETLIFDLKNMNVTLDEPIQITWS

Row | Compound | IC50 [1] [µM] | IC50 (PC-3; Homo sapiens, PC-3) [µM] | IC50 [2] [µM] | IC50 (K562; Homo sapiens, K562) [µM] | IC50 [3] [µM] | IC50 [4] [µM] | IC50 (K562; k562) [µM] | IC50 (PC-3; pc-3) [µM]
1 | C/C(=C\CC[C@@H](C)[C@H]1CC[C@@]2(C)C3=C(C(=O)C[C@]12C)[C@@]1(C)CCC(=O)[C@@](C)(CO)[C@@H]1C[C@@H]3O)C(=O)O | > 50 | > 200 | 17.1 | 17.8 | – | – | – | –
2 | C/C(=C\CC[C@@H](C)[C@H]1CC[C@@]2(C)C3=C(C(=O)[C@H](O)[C@]12C)[C@@]1(C)CCC(=O)[C@@](C)(CO)[C@@H]1C[C@@H]3O)C(=O)O | > 50 | > 200 | 66.9 | 19.7 | – | – | – | –
3 | CC(=O)O[C@H]1C(=O)C2=C([C@@H](O)C[C@H]3[C@](C)(CO)C(=O)CC[C@]23C)[C@]2(C)CC[C@H]([C@H](C)CC/C=C(\C)C(=O)O)[C@@]12C | > 50 | > 200 | 26.6 | > 200 | – | – | – | –
4 | CC(=O)O[C@H]1C(=O)C2=C([C@@H](O)C[C@H]3[C@](C)(CO)C(=O)CC[C@]23C)[C@]2(C)C(=O)C[C@H]([C@H](C)CC/C=C(\C)C(=O)O)[C@@]12C | > 50 | 88.3 | 97.5 | 147 | – | – | – | –
5 | C/C(=C\CC[C@@H](C)[C@H]1CC(=O)[C@@]2(C)C3=C(C(=O)[C@H](O)[C@]12C)[C@@]1(C)CCC(=O)[C@@](C)(CO)[C@@H]1C[C@@H]3O)C(=O)O | 12.7 | > 200 | > 100 | > 200 | – | – | – | –
6 | CC(=O)O[C@H]1C(=O)C2=C(C(=O)C[C@H]3[C@](C)(CO)C(=O)CC[C@]23C)[C@]2(C)C(=O)C[C@H]([C@H](C)CC/C=C(\C)C(=O)O)[C@@]12C | > 50 | > 200 | 20.5 | 18.2 | – | – | – | –
7 | C[C@H](CCC=C(CO)CO)[C@H]1CC[C@@]2(C)C3=C(C(=O)C[C@]12C)[C@@]1(C)CCC(=O)C(C)(C)[C@@H]1C[C@@H]3O | > 50 | 132 | > 100 | 11.4 | – | – | – | –
8 | C[C@H](CCC=C(CO)CO)[C@H]1CC[C@@]2(C)C3=C(C(=O)C[C@]12C)[C@@]1(C)CCC(=O)C(C)(C)[C@@H]1CC3=O | > 50 | 24.2 | 32.9 | 115 | – | – | – | –
9 | C[C@H](CCC=C(CO)CO)[C@H]1C[C@@H](O)[C@@]2(C)C3=C(C(=O)C[C@]12C)[C@@]1(C)CCC(=O)C(C)(C)[C@@H]1CC3 | > 50 | > 200 | > 100 | > 200 | – | – | – | –
10 | CC(=O)O[C@H]1C(=O)C2=C([C@@H](O)C[C@H]3[C@](C)(COC(=O)C[C@@](C)(O)CC(=O)O)C(=O)CC[C@]23C)[C@]2(C)C(=O)C[C@H]([C@H](C)CC/C=C(\C)C(=O)O)[C@@]12C | > 50 | 110 | 26.4 | 12.3 | – | – | – | –
11 | C/C(=C\CC[C@@H](C)[C@H]1CC(=O)[C@@]2(C)C3=C(C(=O)[C@H](O)[C@]12C)[C@@]1(C)CCC(=O)[C@@](C)(COC(=O)C[C@@](C)(O)CC(=O)O)[C@@H]1CC3=O)C(=O)O | > 50 | > 200 | 10.7 | 22.6 | – | – | – | –
12 | C/C(=C\CC[C@@H](C)[C@H]1CC(=O)[C@@]2(C)C3=C(C(=O)C[C@]12C)[C@@]1(C)CCC(=O)[C@@](C)(COC(=O)C[C@@](C)(O)CC(=O)O)[C@@H]1CC3=O)C(=O)O | > 50 | > 200 | 13.3 | 14.4 | – | – | – | –
13 | CC(C)=CCC/C(C)=C/CC/C(=C/Cc1cc(O)ccc1O)C(=O)OC[C@@](C)(O)[C@@H](O)CC[C@@H](C)[C@H]1CC[C@@]2(C)C3=CC[C@H]4C(C)(C)C(=O)CC[C@]4(C)C3=CC[C@]12C | 13.6 | 58.4 | 18.9 | 48.6 | 8.4 | 1.5 | – | –
14 | CC(C)=CCC/C(C)=C/CC/C(=C/Cc1cc(O)ccc1O)C(=O)O[C@@H](CC[C@@H](C)[C@H]1CC[C@@]2(C)C3=CC[C@H]4C(C)(C)C(=O)CC[C@]4(C)C3=CC[C@]12C)[C@](C)(O)CO | 2.5 | 14.4 | 24.1 | 48.4 | 22.5 | 8.1 | – | –
15 | C[C@H](CCC=C(CO)CO)[C@H]1CC[C@@]2(C)C3=C(CC[C@]12C)[C@@]1(C)CCC(=O)C(C)(C)[C@@H]1CC3=O | > 50 | > 200 | 12.6 | 41.6 | – | – | – | –
16 | C/C(=C/CC[C@@H](C)[C@H]1CC[C@@]2(C)C3=C(C(O)C[C@]12C)[C@@]1(C)CCC(=O)C(C)(C)[C@@H]1CC3=O)C(=O)O (stereo partly drawn) | > 50 | > 200 | > 100 | > 200 | – | – | – | –
17 | C[C@H](CCC=C(CO)CO)[C@H]1C[C@@H](O)[C@@]2(C)C3=CC[C@H]4C(C)(C)C(=O)CC[C@]4(C)C3=CC[C@]12C | > 50 | 103 | > 100 | 76.6 | – | – | – | –
18 | C/C(=C/CC[C@@H](C)[C@H]1CC[C@@]2(C)C3=C(CC[C@]12C)[C@@]1(C)CCC(=O)C(C)(C)[C@@H]1CC3=O)C(=O)O (stereo in doubt; 18) [GANODERIC ACID DM] | > 50 | 81.6 | 9.5 | – | – | – | 18.8 | –
19 | C/C(=C/CC[C@@H](C)[C@H]1CC[C@@]2(C)C3=C(CC[C@]12C)[C@@]1(C)CCC(=O)C(C)(C)[C@@H]1CC3=O)C(=O)O (stereo in doubt; 21) [GANODERIC ACID DM] | – | – | 56.1 | – | – | – | 55.4 | 149
20 | C[C@H]1O[C@H](O[C@H]2[C@H](O)[C@@H](O)[C@@H](O[C@H]3[C@H](O)[C@@H](O)C(O)O[C@@H]3CO)O[C@@H]2CO)[C@H](O)[C@@H](O)[C@@H]1N[C@H]1C=C(CO)[C@@H](O)[C@H](O)[C@H]1O (stereo partly drawn) [ACARBOSE] | 273 | – | – | – | – | – | – | –
21 | CC(C)c1c(C(=O)Nc2ccccc2)c(-c2ccccc2)c(-c2ccc(F)cc2)n1CC[C@@H](O)C[C@@H](O)CC(=O)O [ATORVASTATIN] | – | – | 32.1 | – | – | – | – | –
22 | COc1cccc2c1C(=O)c1c(O)c3c(c(O)c1C2=O)C[C@@](O)(C(=O)CO)C[C@@H]3O[C@H]1C[C@H](N)[C@H](O)[C@H](C)O1 [DOXORUBICIN] | – | 2 | – | – | – | – | – | –
23 | C/C(=C/CC[C@@H](C)[C@H]1CC[C@@]2(C)C3=CC[C@H]4C(C)(C)C(=O)CC[C@]4(C)C3=CC[C@]12C)C(=O)O [GANODERIC ACID S] | > 50 | 75.2 | 12.5 | 65.2 | – | – | – | –
24 | C/C(=C\CC[C@@H](C)[C@H]1CC[C@@]2(C)C3=CC[C@H]4C(C)(C)[C@@H](O)CC[C@]4(C)C3=CC[C@]12C)C(=O)O [GANODERIC ACID Y] | > 50 | 180 | 8.6 | 17.5 | – | – | – | –
25 | C[C@H](CCC=C(CO)CO)[C@H]1CC[C@@]2(C)C3=CC[C@H]4C(C)(C)C(=O)CC[C@]4(C)C3=CC[C@]12C [GANODERIOL F] | > 50 | 79.5 | > 100 | 54.9 | – | – | – | –
26 | C[C@H](CC[C@H](O)[C@](C)(O)CO)[C@H]1CC[C@@]2(C)C3=CC[C@H]4C(C)(C)C(=O)CC[C@]4(C)C3=CC[C@]12C [GANODERMANONTRIOL] | > 50 | 106 | 16.8 | 80.9 | – | – | – | –
27 | C/C(=C\CC[C@@H](C)[C@H]1CC[C@@]2(C)C3=C(CC[C@]12C)[C@@]1(C)CCC(=O)C(C)(C)[C@@H]1CC3=O)CO [GANODERONE A] | 13.7 | 28.5 | > 100 | 27.7 | – | – | – | –
28 | CC(=O)O[C@H]1C(=O)[C@@]2(C)[C@H]([C@H](OC(=O)c3ccccc3)[C@]3(O)C[C@H](OC(=O)[C@H](O)[C@@H](NC(=O)c4ccccc4)c4ccccc4)C(C)=C1C3(C)C)[C@]1(OC(C)=O)CO[C@@H]1C[C@@H]2O [PACLITAXEL] | – | – | – | 0.9 | – | – | – | –
